Reference: ChEMBL document CHEMBL4321819, “Simple Structural Modifications Converting a Bona fide MDM2 PROTAC Degrader into a Molecular Glue Molecule: A Cautionary Tale in the Design of PROTAC Degraders” (J Med Chem, 2019)
Calls of active or inactive are those of the source. The rule behind the calls is not given here.

Legend:
MDA-MB-231 [1] = experiment: Antiproliferative activity against human MDA-MB-231 cells transfected with CRBN siRNA LQ-021086-11-0002 assessed as cell growth inhibition after 4 days by WST-8 assay; format: functional, cell-based; conditions: MDA-MB-231, 96 h
Procedure, shortened: (§1)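 MDA-MB-231 or MDA-MB-468 cells transfected for 2 days using Lipofectamine RNAiMAX with MDM2 siRNA, one of two CRBN siRNAs, or non-targeting control siRNA. Compound then added and growth read by WST-8 at 450 nm.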

[2] = target: T1, Protein cereblon/Eukaryotic peptide chain release factor GTP-binding subunit ERF3A/DNA damage-binding protein 1/Cullin-4A (Homo sapiens) (UniProt Q96SW2+Q16531+Q13619+P15170); experiment: Protac activity at GSPT1/CUL4/DDB1/CRBN in human RS4:11 cells expressing wild type p53 assessed as decrease in GSPT1 protein level measured upto 24 hrs by Western blot analysis; format: cell-based
Procedure, shortened: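 RS4;11 (wild-type p53) or RS4;11/IRMI-2 (MDM2 inhibitor-resistant derivative, mutant p53) cells kept in RPMI 1640 with 10% FBS at 37 °C, 5% CO₂. 2×10^6 cells/well treated at the indicated concentrations and times, then lysed in ice-cold lysis buffer with protease inhibitor. GSPT1 detected by Western blot with a specific antibody.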

[3] = target: T2, Eukaryotic peptide chain release factor GTP-binding subunit ERF3A (Homo sapiens, UniProt P15170); experiment: Induction of GSPT1 degradation in human MDA-MB-231 cells transfected with CRBN siRNA LQ-021086-10-0002 assessed as decrease in GSPT1 protein level at 0.1 uM after 2 to 24 hrs by Western blot analysis; format: cell-based
Procedure, shortened: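 MDA-MB-231 cells transfected with CRBN or non-targeting siRNA, then exposed to 0.1 μM compound for 2 h or 24 h. Lysed in ice-cold lysis buffer with protease inhibitor; GSPT1 and cereblon probed by Western blot.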

[4] = target: T3, E3 ubiquitin-protein ligase Mdm2 (Homo sapiens, UniProt Q00987); experiment: Displacement of PMDM6-F fluorescent probe from human recombinant His-tagged MDM2 (1 to 118 residues) after 15 mins by fluorescence polarization assay
Procedure, shortened: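 Recombinant human His-tagged MDM2 (residues 1–118) with a FAM-labelled p53-based peptide as fluorescent probe; competitive fluorescence-polarization binding. Mean ± standard error from at least three independent experiments.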
Target sequence in this assay (Q00987 whole entry, the tested form may be a part): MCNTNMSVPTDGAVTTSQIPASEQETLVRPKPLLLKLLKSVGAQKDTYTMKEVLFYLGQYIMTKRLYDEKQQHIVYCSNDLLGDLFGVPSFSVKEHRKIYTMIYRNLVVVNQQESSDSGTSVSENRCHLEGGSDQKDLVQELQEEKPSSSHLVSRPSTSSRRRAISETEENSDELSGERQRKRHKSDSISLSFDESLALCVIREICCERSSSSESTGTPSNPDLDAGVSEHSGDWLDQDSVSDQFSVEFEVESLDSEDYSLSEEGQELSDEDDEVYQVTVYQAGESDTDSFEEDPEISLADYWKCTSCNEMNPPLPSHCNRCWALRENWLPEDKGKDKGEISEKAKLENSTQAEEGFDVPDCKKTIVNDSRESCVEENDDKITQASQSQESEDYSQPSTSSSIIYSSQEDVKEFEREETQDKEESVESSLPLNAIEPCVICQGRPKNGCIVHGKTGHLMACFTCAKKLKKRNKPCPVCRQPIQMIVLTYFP

[5] = Antiproliferative activity against human RS4:11/IRMI-2 cells harboring p53 hotspot mutation Y236H/R249G assessed as MDM2-independent cell growth inhibition after 4 days by WST-8 assay; format: functional, cell-based; conditions: RS4-11, 96 h
Procedure, shortened: (§2)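 Leukemia cells seeded at 10000–20000 cells/well, breast cancer lines at 5000–10000 cells/well. Serially diluted compound added, then 4 days at 37 °C, 5% CO2. Growth read with WST-8 reagent after at least 1 h, absorbance at 450 nm. RS4;11, MOLM-13 and breast lines were grown in RPMI 1640; MV-4-11 and HL-60 in IMDM; all with 10% FBS. Mean ± SE, at least three independent experiments.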

MDA-MB-468 [6] = experiment: Antiproliferative activity against human MDA-MB-468 cells assessed as cell growth inhibition after 4 days in presence of control siRNA for 3 days followed by compound treatment by WST-8 assay; format: functional, cell-based
MDA-MB-231 [7] = experiment: Antiproliferative activity against human MDA-MB-231 cells harboring mutant p53 assessed as cell growth inhibition without interaction with cereblon after 4 days by WST-8 assay; format: functional, cell-based; conditions: MDA-MB-231, 96 h
[8] = target: T2, Eukaryotic peptide chain release factor GTP-binding subunit ERF3A; experiment: Induction of GSPT1 degradation in human MDA-MB-231 cells transfected with CRBN siRNA LQ-021086-11-0002 assessed as decrease in GSPT1 protein level at 0.1 uM after 2 to 24 hrs by Western blot analysis; format: cell-based
Procedure, shortened: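 MDA-MB-231 or MDA-MB-468 cells transfected 2 days with CRBN siRNA (Lipofectamine RNAiMAX; non-targeting siRNA as control), then exposed to 0.1 μM for 2 h or 24 h. Cell culture was RPMI 1640 with 10% FBS at 37 °C, 5% CO2. GSPT1 and cereblon protein were probed by Western blot.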

RS4-11 = experiment: Antiproliferative activity against human RS4:11 cells expressing wild type p53 assessed as MDM2-independent cell growth inhibition after 4 days by WST-8 assay; format: functional, cell-based; conditions: RS4-11, 96 h; procedure, shortened: as §2
[9] = target: T1, Protein cereblon/Eukaryotic peptide chain release factor GTP-binding subunit ERF3A/DNA damage-binding protein 1/Cullin-4A (Homo sapiens); experiment: Protac activity at GSPT1/CUL4/DDB1/CRBN in human RS4:11 cells expressing wild type p53 assessed as effect on GSPT1 mRNA level after 3 hrs by qRT-PCR analysis; format: cell-based
Procedure, shortened: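 Total RNA taken from treated cells at the indicated time points. RNA concentration measured on a plate reader. GSPT1 mRNA quantified by qRT-PCR. Data are mean ± standard error from at least three independent experiments.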

MDA-MB-468 [10] = experiment: Antiproliferative activity against human MDA-MB-468 cells harboring mutant p53 assessed as cell growth inhibition after 4 days by WST-8 assay; format: functional, cell-based; conditions: MDA-MB-468, 96 h; procedure, shortened: as §2
[11] = target: T3, E3 ubiquitin-protein ligase Mdm2; experiment: Induction of MDM2 degradation in human RS4:11 cells assessed as downregulation of MDM2 at 1 to 30 nM after 1 hr by Western blot analysis; format: cell-based
Procedure, shortened: (§3)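 Western blots of MDM2 and p53 protein were run on RS4;11 cells (wild-type p53) in RPMI 1640 with 10% FBS. 2×10^6 cells/well were treated at the indicated concentrations for 1 h or 2 h. Lysis was in ice-cold buffer with protease inhibitor, followed by probing with specific antibodies.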
Target sequence in this assay (Q00987 whole entry, looked up, the tested form may be a part): as the sequence (Q00987 whole entry, the tested form may be a part) above

[12] = target: T3, E3 ubiquitin-protein ligase Mdm2; experiment: Induction of MDM2 degradation in human RS4:11 cells assessed as upregulation of p53 at 1 to 30 nM after 1 hr by Western blot analysis; format: cell-based; procedure, shortened: as §3
Target sequence in this assay (Q00987 whole entry, looked up, the tested form may be a part): as the sequence (Q00987 whole entry, the tested form may be a part) above

[13] = target: Cellular tumor antigen p53 (Homo sapiens) (UniProt P04637); experiment: Activation of p53 in human RS4:11 cells assessed as increase in MDM2 mRNA expression at 3 nM after 1 to 2 hrs by qRT-PCR analysis; format: cell-based
Procedure, shortened: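 RS4;11 cells (RPMI 1640, 10% FBS, 37 °C, 5% CO2) treated with 3 nM or 10 nM compound; total RNA extracted and mRNA of p53 targets MDM2, CDKN1A, PUMA and BAX quantified by qRT-PCR. Mean ± standard error from at least three independent experiments.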

MDA-MB-468 [14] = experiment: Antiproliferative activity against human MDA-MB-468 cells assessed as cell growth inhibition after 4 days in presence of control siRNA for 2 days followed by compound treatment by WST-8 assay; format: functional, cell-based; procedure, shortened: as §1

T2 sequence (P15170 whole entry): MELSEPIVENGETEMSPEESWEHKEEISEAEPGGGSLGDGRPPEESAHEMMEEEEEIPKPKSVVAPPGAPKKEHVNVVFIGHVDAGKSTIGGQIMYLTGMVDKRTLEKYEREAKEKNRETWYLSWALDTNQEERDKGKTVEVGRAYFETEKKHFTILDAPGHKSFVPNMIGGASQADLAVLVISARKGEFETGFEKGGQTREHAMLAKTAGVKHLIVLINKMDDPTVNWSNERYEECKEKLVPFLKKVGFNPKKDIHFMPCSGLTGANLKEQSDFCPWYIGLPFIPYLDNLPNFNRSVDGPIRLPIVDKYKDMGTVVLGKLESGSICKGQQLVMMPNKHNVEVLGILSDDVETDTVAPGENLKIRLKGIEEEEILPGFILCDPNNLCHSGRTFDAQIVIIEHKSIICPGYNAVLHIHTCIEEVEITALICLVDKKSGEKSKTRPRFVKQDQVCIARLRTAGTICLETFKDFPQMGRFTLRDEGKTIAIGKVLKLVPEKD
T1 sequence (P15170 whole entry, looked up): as the sequence (P15170 whole entry) above
T1 sequence (Q13619 whole entry, looked up): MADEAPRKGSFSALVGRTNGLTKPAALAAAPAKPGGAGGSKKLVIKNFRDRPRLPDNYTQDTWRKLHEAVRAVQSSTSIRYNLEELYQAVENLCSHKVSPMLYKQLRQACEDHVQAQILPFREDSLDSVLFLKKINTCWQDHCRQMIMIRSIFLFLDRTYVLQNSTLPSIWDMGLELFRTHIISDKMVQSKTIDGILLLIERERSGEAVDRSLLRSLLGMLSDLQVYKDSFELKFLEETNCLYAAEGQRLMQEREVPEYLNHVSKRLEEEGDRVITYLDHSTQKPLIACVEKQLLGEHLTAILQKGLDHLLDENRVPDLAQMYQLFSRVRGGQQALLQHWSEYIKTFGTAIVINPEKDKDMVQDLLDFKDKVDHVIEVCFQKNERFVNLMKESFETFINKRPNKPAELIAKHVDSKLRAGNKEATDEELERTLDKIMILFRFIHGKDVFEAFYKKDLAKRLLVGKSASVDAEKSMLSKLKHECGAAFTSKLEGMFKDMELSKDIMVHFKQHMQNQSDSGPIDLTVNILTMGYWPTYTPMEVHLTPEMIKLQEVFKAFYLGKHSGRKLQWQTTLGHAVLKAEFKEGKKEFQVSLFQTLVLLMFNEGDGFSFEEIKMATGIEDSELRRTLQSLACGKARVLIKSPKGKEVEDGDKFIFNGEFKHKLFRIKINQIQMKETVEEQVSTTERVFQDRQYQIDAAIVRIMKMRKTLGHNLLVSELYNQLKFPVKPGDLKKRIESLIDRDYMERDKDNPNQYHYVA
T1 sequence (Q16531 whole entry, looked up): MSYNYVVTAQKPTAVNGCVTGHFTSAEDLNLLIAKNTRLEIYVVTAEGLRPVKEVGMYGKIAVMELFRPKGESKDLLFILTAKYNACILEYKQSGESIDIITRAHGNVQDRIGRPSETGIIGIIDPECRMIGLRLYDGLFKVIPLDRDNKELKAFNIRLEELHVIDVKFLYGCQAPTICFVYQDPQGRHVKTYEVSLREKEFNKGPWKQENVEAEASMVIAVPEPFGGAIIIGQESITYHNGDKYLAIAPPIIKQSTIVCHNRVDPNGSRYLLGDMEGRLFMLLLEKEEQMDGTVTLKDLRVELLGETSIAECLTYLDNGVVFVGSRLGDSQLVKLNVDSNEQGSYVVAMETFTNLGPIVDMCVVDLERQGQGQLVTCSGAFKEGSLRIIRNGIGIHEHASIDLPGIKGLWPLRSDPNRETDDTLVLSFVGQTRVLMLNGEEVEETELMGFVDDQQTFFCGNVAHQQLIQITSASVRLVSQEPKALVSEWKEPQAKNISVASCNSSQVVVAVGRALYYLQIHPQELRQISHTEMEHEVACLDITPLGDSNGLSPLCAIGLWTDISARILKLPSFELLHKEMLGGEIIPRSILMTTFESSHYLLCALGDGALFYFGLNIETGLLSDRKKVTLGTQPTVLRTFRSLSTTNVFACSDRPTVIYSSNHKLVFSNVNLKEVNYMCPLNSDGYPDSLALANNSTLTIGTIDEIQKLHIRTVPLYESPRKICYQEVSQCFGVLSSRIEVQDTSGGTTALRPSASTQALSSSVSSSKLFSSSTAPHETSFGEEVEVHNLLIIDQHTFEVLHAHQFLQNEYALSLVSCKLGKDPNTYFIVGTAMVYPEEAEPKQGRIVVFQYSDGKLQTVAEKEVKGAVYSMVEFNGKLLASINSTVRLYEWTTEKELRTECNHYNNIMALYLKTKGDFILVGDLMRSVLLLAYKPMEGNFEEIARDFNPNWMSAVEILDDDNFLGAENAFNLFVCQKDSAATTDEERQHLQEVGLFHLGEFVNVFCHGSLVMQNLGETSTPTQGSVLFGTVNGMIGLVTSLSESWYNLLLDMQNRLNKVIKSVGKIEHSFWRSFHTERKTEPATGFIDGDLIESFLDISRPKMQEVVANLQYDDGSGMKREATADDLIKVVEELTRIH
T1 sequence (Q96SW2 whole entry, looked up): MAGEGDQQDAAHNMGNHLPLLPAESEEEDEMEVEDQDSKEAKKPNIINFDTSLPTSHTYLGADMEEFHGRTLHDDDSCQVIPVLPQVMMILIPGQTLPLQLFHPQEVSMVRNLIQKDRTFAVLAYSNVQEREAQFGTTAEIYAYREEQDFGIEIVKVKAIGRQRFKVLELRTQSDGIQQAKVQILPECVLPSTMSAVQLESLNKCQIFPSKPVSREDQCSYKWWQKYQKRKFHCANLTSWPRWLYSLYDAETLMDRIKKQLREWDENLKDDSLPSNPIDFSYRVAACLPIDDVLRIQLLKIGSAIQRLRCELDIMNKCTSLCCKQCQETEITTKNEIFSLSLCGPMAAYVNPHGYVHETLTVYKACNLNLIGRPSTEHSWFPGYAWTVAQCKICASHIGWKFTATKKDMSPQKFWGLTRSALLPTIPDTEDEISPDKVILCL
Cellular tumor antigen p53 (Homo sapiens), sequence (P04637 whole entry, looked up): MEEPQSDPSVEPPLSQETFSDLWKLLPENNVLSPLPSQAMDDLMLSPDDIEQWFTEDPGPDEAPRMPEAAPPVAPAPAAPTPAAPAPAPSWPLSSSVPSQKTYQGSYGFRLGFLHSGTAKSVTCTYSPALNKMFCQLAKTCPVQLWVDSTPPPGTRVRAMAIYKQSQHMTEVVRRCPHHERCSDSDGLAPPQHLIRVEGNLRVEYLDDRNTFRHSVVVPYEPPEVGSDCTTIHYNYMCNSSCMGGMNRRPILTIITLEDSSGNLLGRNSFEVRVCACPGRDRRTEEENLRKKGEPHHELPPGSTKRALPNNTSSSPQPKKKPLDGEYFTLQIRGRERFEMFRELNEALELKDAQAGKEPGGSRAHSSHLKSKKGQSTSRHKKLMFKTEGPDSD

In the case of `O=C1CCC(N2Cc3c(CCCCCNC(=O)[C@@H]4NC5(CCCCC5)[C@@]5(C(=O)Nc6cc(Cl)ccc65)[C@H]4c4cccc(Cl)c4F)cccc3C2=O)C(=O)N1` (stereo not given in full), the IC50 (MDA-MB-231 [1]) is reported as > 3000 nM, the Activity [2] is reported as “Dose-dependent effect” and the Activity [3] is reported as “inactive”. For the same compound, the IC50 [4] was 67.5 nM, the IC50 [5] was 2.6 nM and the IC50 (MDA-MB-468 [6]) was 62 nM. The IC50 (MDA-MB-231 [7]) was 39.4 nM, the Activity [8] was “inactive” and the IC50 (RS4-11) was 2.3 nM. The Activity [9] was “inactive”, the IC50 (MDA-MB-468 [10]) was 26.4 nM and the Activity [11] was “inactive”. For the same compound, the Activity [12] was “inactive”, the Activity [13] was “inactive” and the IC50 (MDA-MB-468 [14]) was 31.1 nM.
